In brackets after ≈: the same amount, converted by molar mass. Activity calls are given as the source filed them. The calls are words filed in the database; no cut-off is given here.
Experiments:
Type in all cases: functional
[1] = test system: Radical scavenging activity; assay: Antioxidant activity assessed as DPPH radical scavenging activity at 50 ug/ml
Summary of the method: (§1)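 Each test sample was mixed with 1 ml DPPH in methanol, incubated at 37 °C for 30 min, and read spectrophotometrically at 517 nm with a blank reading. Scavenging % was expressed as the absorbance decrease at 517 nm relative to DPPH solution without test sample.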

[2] = test system: Radical scavenging activity; assay: Antioxidant activity assessed as DPPH radical scavenging activity at 400 ug/ml; summary of the method: as §1
[3] = Antioxidant activity assessed as ABTS radical scavenging activity at 100 ug/ml
Summary of the method: (§2)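 Test samples at 50, 100, 200 and 400 ug/ml were each mixed with 1 ml of freshly prepared ABTS radical cation solution, adjusted to absorbance 0.7–0.9 at 734 nm. Mixtures reacted 2 h in the dark, then absorbance was read at 734 nm against a blank. Scavenging % was taken as the absorbance decrease relative to ABTS solution without test sample.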

MCF7 = assay: Cytotoxicity against human MCF7 cells after 24 hrs by MTT assay; conditions: MCF7, 24 h
Summary of the method: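 Exponentially growing cells plated at 10⁴ cells/well and allowed to attach, then exposed to test compounds or doxorubicin (dissolved in 0.1% DMSO, diluted in medium; range 1–100) for 24 h; controls received medium with 0.1% DMSO. MTT (1 mg/ml) added for 4 h at 37 °C, formazan dissolved in DMSO, absorbance read at 540 nm; % cytotoxicity calculated from blank-corrected absorbances versus control.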

[4] = Antioxidant activity assessed as ABTS radical scavenging activity at 50 ug/ml; summary of the method: as §2
[5] = Antioxidant activity assessed as ABTS radical scavenging activity at 200 ug/ml; summary of the method: as §2
Klebsiella pneumoniae [6] = assay: microbe, parasite or virus in culture; conditions: ATCC 11298, 24 h, read-out: IZ
Escherichia coli [7] = assay: microbe, parasite or virus in culture; conditions: ATCC 25922, 24 h, read-out: IZ
[8] = test system: Radical scavenging activity; assay: Antioxidant activity assessed as DPPH radical scavenging activity at 200 ug/ml; summary of the method: as §1
Bacillus cereus [9] = assay: Antimicrobial activity against Bacillus cereus ATCC 11778 at 100 ug/ml after 24 hrs by paper disk diffusion method; conditions: ATCC 11778, 24 h, read-out: IZ
Staphylococcus aureus [10] = assay: microbe, parasite or virus in culture; conditions: ATCC 9144, 24 h
[11] = test system: Radical scavenging activity; assay: Antioxidant activity assessed as DPPH radical scavenging activity at 100 ug/ml; summary of the method: as §1
[12] = Antioxidant activity assessed as ABTS radical scavenging activity at 400 ug/ml; summary of the method: as §2
[13] = test system: Radical scavenging activity; assay: Antioxidant activity assessed as DPPH radical scavenging activity; summary of the method: as §1
Escherichia coli [14] = assay: microbe, parasite or virus in culture; conditions: ATCC 25922, 24 h
[15] = Antioxidant activity assessed as ABTS radical scavenging activity; summary of the method: as §2
Bacillus cereus [16] = assay: microbe, parasite or virus in culture; conditions: ATCC 11778, 24 h
Klebsiella pneumoniae [17] = assay: microbe, parasite or virus in culture; conditions: ATCC 11298, 24 h
Staphylococcus aureus [18] = assay: microbe, parasite or virus in culture; conditions: ATCC 9144, 24 h, read-out: IZ

SMILES | Activity ([1]; at 50 µg/mL) [%] | Activity ([2]; at 400 µg/mL) [%] | Activity ([3]; at 100 µg/mL) [%] | GI50 (MCF7) [µM] | LC50 (concentration killing 50% of cells) (MCF7) [µM] | TGI (MCF7) [µM] | Activity ([4]; at 50 µg/mL) [%] | Activity ([5]; at 200 µg/mL) [%] | zone of inhibition at 100 µg/mL (Klebsiella pneumoniae [6]) [mm] | zone of inhibition at 100 µg/mL (Escherichia coli [7]) [mm] | Activity ([8]; at 200 µg/mL) [%] | zone of inhibition at 100 µg/mL (Bacillus cereus [9]) [mm] | MIC (Staphylococcus aureus [10]) [µg/mL] | Activity ([11]; at 100 µg/mL) [%] | Activity ([12]; at 400 µg/mL) [%] | IC50 [13] [µg/mL] | MIC (Escherichia coli [14]) [µg/mL] | MIC (Bacillus cereus [16]) [µg/mL] | MIC (Klebsiella pneumoniae [17]) [µg/mL] | zone of inhibition at 100 µg/mL (Staphylococcus aureus [18]) [mm] | other results
N#CC1=C(N)OC(c2c[nH]c3ccccc23)=C(C#N)C1c1cccc2ccccc12 (centres undefined) | 18.8 | 26.4 | 6.8 | 18.2 | 80.2 | 33.9 | 4.7 | 7.7 | 15 | 16 | 22.8 | 16 | 28.6 (≈ 73.6 µM) | 21.8 | 10.4 | 1599.62 (≈ 4120 µM) | 28 (≈ 72.1 µM) | 26.2 (≈ 67.5 µM) | 33.2 (≈ 85.5 µM) | 15 | IC50 [15]: > 1000 µg/mL
N#CC1=C(N)OC(c2c[nH]c3ccccc23)=C(C#N)C1c1ccccc1F (centres undefined) |  |  |  | 22.8 | > 100 | 48.2 |  |  | 15 | 15 |  | 14 | 23.4 (≈ 65.7 µM) |  |  |  | 27.4 (≈ 76.9 µM) | 22.6 (≈ 63.4 µM) | 30.2 (≈ 84.7 µM) | 19 | Activity [1]: inactive; Activity [2]: inactive; Activity [3]: inactive; Activity [4]: inactive; Activity [5]: inactive; Activity [8]: inactive; Activity [11]: inactive; Activity [12]: inactive; Activity [13]: inactive; Activity [15]: inactive
N#CC1=C(N)OC(c2c[nH]c3ccccc23)=C(C#N)C1c1ccc(Br)cc1 (centres undefined) | 46.7 | 57.8 | 14.6 | 21.8 | > 100 | 48.1 | 14.2 | 10.6 | 16 | 15 | 54.3 | 14 | 21.3 (≈ 51 µM) | 49.7 | 22.7 | 117.8 (≈ 282 µM) | 25.4 (≈ 60.9 µM) | 28 (≈ 67.1 µM) | 26.3 (≈ 63 µM) | 20 | IC50 [15]: 947.09 µg/mL (≈ 2270 µM)
COc1ccc(C2C(C#N)=C(N)OC(c3c[nH]c4ccccc34)=C2C#N)cc1OC (centres undefined) | 55.8 | 62.9 | 19.1 | 20.6 | 72.1 | 37.4 | 14.5 | 26.1 | 17 | 17 | 59.1 | 16 | 31.8 (≈ 79.8 µM) | 57.9 | 28.1 | < 50 | 26.7 (≈ 67 µM) | 25.4 (≈ 63.8 µM) | 21.2 (≈ 53.2 µM) | 15 | IC50 [15]: 867.28 µg/mL (≈ 2180 µM)
N#CC1=C(N)OC(c2c[nH]c3ccccc23)=C(C#N)C1c1ccc(F)cc1 (centres undefined) | 26.9 | 36.5 | 16.2 | 28 | > 100 | 52.4 | 8.4 | 22.4 | 17 | 18 | 31.4 | 16 | 16.8 (≈ 47.1 µM) | 28.9 | 26.7 | 901.11 (≈ 2530 µM) | 26.2 (≈ 73.5 µM) | 20.3 (≈ 57 µM) | 20.1 (≈ 56.4 µM) | 21 | IC50 [15]: 960 µg/mL (≈ 2690 µM)
N#CC1=C(N)OC(c2c[nH]c3ccccc23)=C(C#N)C1c1ccc(Cl)cc1 (centres undefined) |  |  |  |  |  |  |  |  | 18 | 19 |  | 18 | 13.4 (≈ 35.9 µM) |  |  |  | 21.5 (≈ 57.7 µM) | 19 (≈ 51 µM) | 17.5 (≈ 46.9 µM) | 23 | Activity [1]: inactive; Activity [2]: inactive; Activity [3]: inactive; Activity [4]: inactive; Activity [5]: inactive; Activity [8]: inactive; Activity [11]: inactive; Activity [12]: inactive; Activity [13]: inactive; Activity [15]: inactive
Cc1ccc(C2C(C#N)=C(N)OC(c3c[nH]c4ccccc34)=C2C#N)cc1 (centres undefined) | 24.8 | 30.4 | 5.5 |  |  |  | 5.2 | 6.2 | 17 | 15 | 28.9 | 14 | 22.3 (≈ 63.3 µM) | 25.8 | 8.5 | 1590.74 (≈ 4510 µM) | 36.3 (≈ 103 µM) | 25.8 (≈ 73.2 µM) | 25.1 (≈ 71.2 µM) | 20 | IC50 [15]: > 1000 µg/mL
N#CC1=C(N)OC(c2c[nH]c3ccccc23)=C(C#N)C1c1cccc(Br)c1 (centres undefined) |  |  |  |  |  |  |  |  | 14 | 14 |  | 14 | 27.5 (≈ 65.9 µM) |  |  |  | 30.2 (≈ 72.4 µM) | 24 (≈ 57.5 µM) | 26.3 (≈ 63 µM) | 16 | Activity [1]: inactive; Activity [2]: inactive; Activity [3]: inactive; Activity [4]: inactive; Activity [5]: inactive; Activity [8]: inactive; Activity [11]: inactive; Activity [12]: inactive; Activity [13]: inactive; Activity [15]: inactive

Reference: ChEMBL document CHEMBL1221298, “InCl3 mediated one-pot multicomponent synthesis, anti-microbial, antioxidant and anticancer evaluation of 3-pyranyl indole derivatives” (Bioorg Med Chem Lett, 2010)
